Measurements reported in ChEMBL document CHEMBL3085704, “Methyl-thiazoles: a novel mode of inhibition with the potential to develop novel inhibitors targeting InhA in Mycobacterium tuberculosis” (J Med Chem, 2013).
In brackets after ≈: the same amount, converted by molar mass.

How the values were obtained:
Adenosine receptor A1 = target: T1, Adenosine receptor A1 (Homo sapiens, UniProt P30542); assay: Inhibition of adenosine A1 receptor (unknown origin)
T1 sequence (P30542 whole entry): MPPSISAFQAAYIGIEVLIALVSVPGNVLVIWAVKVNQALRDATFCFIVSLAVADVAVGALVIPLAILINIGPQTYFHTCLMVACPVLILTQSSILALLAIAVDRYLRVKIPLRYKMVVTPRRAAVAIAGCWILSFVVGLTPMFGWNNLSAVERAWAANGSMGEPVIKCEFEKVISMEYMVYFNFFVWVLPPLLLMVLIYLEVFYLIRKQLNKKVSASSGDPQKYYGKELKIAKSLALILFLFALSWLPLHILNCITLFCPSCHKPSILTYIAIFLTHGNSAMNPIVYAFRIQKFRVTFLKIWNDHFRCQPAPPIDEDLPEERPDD

[1] = target: 5-hydroxytryptamine receptor 2B (Homo sapiens, UniProt P41595); assay: Inhibition of 5HT2B receptor (unknown origin)
Phosphodiesterase 4 = Phosphodiesterase 4 (Homo sapiens, UniProt P27815+Q08499+Q07343+Q08493); assay: Inhibition of PDE4 (unknown origin); format: protein assay
Cytochrome P450 3A4 = Cytochrome P450 3A4 (Homo sapiens, UniProt P08684); assay: Inhibition of CYP3A4 (unknown origin); format: ADME
[2] = Fraction unbound in plasma (unknown origin); format: ADME, cell-free
[3] = Aqueous solubility of the compound; format: physicochemical; settings: buffer
[4] = Cytotoxicity against human A549 cells assessed as growth inhibition after 7 days by Alamar Blue assay; format: cell-based; settings: read-out: MIC
[5] = target: T2, Enoyl-[acyl-carrier-protein] reductase [NADH] (Mycobacterium tuberculosis, UniProt P9WGR1); assay: Inhibition of Mycobacterium tuberculosis full length inhA expressed in Escherichia coli BL21 preincubated for 15 mins by fluorescence based assay in presence of NADH
T2 sequence (P9WGR1 whole entry): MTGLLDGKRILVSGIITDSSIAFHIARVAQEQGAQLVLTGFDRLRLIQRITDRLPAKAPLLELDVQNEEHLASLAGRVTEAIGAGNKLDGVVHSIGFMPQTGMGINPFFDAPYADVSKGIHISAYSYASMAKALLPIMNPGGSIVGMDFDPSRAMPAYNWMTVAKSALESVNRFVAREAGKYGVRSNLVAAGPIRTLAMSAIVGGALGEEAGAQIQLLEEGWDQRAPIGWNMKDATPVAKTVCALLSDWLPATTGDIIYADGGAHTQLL

[6] = test system: Mycobacterium tuberculosis; assay: Antimycobacterial activity against Mycobacterium tuberculosis H37Rv ATCC 27294 assessed as parasite growth inhibition after 7 days by Alamar Blue assay; format: functional; settings: H37Rv ATCC 27294, 168 h
[7] = target: T2, Enoyl-[acyl-carrier-protein] reductase [NADH]; assay: Binding affinity to Mycobacterium tuberculosis NADH-bound form of full length inhA (1 to 255) by SPR assay
[8] = target: T2, Enoyl-[acyl-carrier-protein] reductase [NADH]; assay: Binding affinity to Mycobacterium tuberculosis NADH-bound form full length inhA (1 to 255) by isothermal titration calorimetry assay
Method in brief: (§1)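 InhA titrated with compound by isothermal titration calorimetry, either as apo enzyme or pre-bound to NADH or NAD+ cofactor. No enoyl-ACP substrate was present. ITC data were used mainly to derive Kd and binding stoichiometry.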

[9] = target: T2, Enoyl-[acyl-carrier-protein] reductase [NADH]; assay: Binding affinity to Mycobacterium tuberculosis NAD+-bound form of full length inhA (1 to 255) by isothermal titration calorimetry assay; method in brief: as §1
[10] = target: T3, Enoyl-[acyl-carrier-protein] reductase [NADH] (Mycobacterium tuberculosis) (UniProt P9WGR1); settings: 50 uM
T3 sequence (whole entry): T2 sequence (P9WGR1 whole entry)

[11] = target: T3, Enoyl-[acyl-carrier-protein] reductase [NADH] (Mycobacterium tuberculosis); settings: 50 uM; remark: listed apart in the source
[12] = target: T3, Enoyl-[acyl-carrier-protein] reductase [NADH] (Mycobacterium tuberculosis)
[13] = target: T3, Enoyl-[acyl-carrier-protein] reductase [NADH] (Mycobacterium tuberculosis); remark: listed apart in the source
[14] = target: T3, Enoyl-[acyl-carrier-protein] reductase [NADH] (Mycobacterium tuberculosis); remark: listed apart in the source
[15] = target: T4, Adenosine receptor A1 (Homo sapiens) (UniProt P30542); assay: Inhibition of adenosine A1 receptor (unknown origin) at 30 uM
T4 sequence (whole entry): T1 sequence (P30542 whole entry)

[16] = target: T5, Adenosine receptor A3 (Homo sapiens) (UniProt P0DMS8); assay: Inhibition of adenosine A3 receptor (unknown origin) at 30 uM
T5 sequence (whole entry): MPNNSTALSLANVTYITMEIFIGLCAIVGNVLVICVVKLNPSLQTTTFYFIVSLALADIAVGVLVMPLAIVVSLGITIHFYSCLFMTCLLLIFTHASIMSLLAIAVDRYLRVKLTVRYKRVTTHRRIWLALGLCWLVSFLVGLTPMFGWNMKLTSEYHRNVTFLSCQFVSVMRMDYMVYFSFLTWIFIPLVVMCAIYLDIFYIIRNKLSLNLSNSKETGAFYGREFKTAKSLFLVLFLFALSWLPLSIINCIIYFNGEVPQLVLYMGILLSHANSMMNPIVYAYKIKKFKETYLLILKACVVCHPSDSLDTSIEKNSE

Homo sapiens = species: Homo sapiens; assay: Inhibition of angiotensin receptor (unknown origin) at 30 uM
[17] = test system: Mycobacterium tuberculosis; assay: Antitubercular activity against Mycobacterium tuberculosis; format: functional
[18] = target: T2, Enoyl-[acyl-carrier-protein] reductase [NADH]; assay: Inhibition of wild type Mycobacterium tuberculosis inhA

Sequence of Cytochrome P450 3A4 (P08684 whole entry): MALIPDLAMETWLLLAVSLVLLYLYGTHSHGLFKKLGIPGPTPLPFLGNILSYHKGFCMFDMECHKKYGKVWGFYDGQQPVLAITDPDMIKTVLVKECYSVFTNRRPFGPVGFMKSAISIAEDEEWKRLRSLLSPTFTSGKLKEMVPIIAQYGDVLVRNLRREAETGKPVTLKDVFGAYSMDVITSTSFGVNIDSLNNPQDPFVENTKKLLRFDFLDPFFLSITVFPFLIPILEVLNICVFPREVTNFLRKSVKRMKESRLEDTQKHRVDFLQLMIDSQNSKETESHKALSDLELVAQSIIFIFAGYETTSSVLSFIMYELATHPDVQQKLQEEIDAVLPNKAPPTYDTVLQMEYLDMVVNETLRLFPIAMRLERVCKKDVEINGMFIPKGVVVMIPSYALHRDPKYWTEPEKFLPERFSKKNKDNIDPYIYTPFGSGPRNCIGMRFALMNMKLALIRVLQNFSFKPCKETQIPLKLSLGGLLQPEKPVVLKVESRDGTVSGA
Sequence of 5-hydroxytryptamine receptor 2B (P41595 whole entry): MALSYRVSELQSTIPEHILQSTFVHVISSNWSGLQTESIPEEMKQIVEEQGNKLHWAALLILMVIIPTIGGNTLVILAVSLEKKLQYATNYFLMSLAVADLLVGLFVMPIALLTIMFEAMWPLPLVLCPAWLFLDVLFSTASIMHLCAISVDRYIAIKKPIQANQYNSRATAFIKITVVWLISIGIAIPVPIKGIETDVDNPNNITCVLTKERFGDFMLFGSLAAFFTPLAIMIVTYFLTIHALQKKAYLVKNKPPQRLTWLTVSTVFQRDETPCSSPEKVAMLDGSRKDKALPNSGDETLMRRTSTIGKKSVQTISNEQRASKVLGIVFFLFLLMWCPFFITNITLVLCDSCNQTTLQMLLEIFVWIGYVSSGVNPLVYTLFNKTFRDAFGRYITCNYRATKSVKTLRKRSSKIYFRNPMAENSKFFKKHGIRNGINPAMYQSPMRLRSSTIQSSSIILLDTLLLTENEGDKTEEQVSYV

Cc1csc(C(C)(O)c2nnc(NC(=O)Cc3c(F)cccc3F)s2)n1 (racemic)
IC50 (Adenosine receptor A1): 21000 nM
IC50 [1]: 64000 nM
IC50 (Phosphodiesterase 4): 23000 nM
IC50 (Cytochrome P450 3A4): > 50000 nM
fraction unbound [2]: 0.019
solubility [3]: 26 µM (≈ 10.3 µg/mL)
MCC at 168 h [4]: > 100 µM
IC50 [5]: 200 nM
MIC [6]: 3.75 µM

Cc1csc([C@](C)(O)c2nnc(Nc3ccn(Cc4c(F)cccc4F)n3)s2)n1
IC50 (Cytochrome P450 3A4): 1900 nM
fraction unbound [2]: 0.034
solubility [3]: 208 µM (≈ 90.4 µg/mL)
MCC at 168 h [4]: 78 µM
Kd [7]: 11.5 nM
Kd [8]: 13.7 nM
Kd [9]: 9300 nM
IC50 [5]: 3 nM
MIC [6]: 0.19 µM
ΔTm [10]: 69.3 °C
ΔTm [11]: 55 °C
Tm [12]: 56.5 °C
Tm [13]: 55.2 °C
Tm [14]: 54.2 °C

Cc1csc(C(C)(O)c2nnc(Nc3ncn(Cc4c(F)cccc4F)n3)s2)n1 (racemic)
inhibition [15]: 63%
inhibition [16]: 70%
inhibition (Homo sapiens): 69%
IC50 (Cytochrome P450 3A4): 48000 nM
fraction unbound [2]: 0.143
solubility [3]: 69 µM (≈ 30 µg/mL)
MCC at 168 h [4]: > 100 µM
IC50 [5]: 30 nM
MIC [6]: 0.391 µM

Cc1csc(C(C)(O)c2nnc(Nc3cc(C4CC4)n(Cc4c(F)cccc4F)n3)s2)n1 (racemic)
IC50 [5]: 970 nM
MIC [6]: > 12.5 µM

CO[C@H]1/C=C/O[C@@]2(C)Oc3c(C)c(O)c4c(O)c(c(/C=N/N5CCN(C)CC5)c(O)c4c3C2=O)NC(=O)/C(C)=C\C=C\[C@H](C)[C@H](O)[C@@H](C)[C@@H](O)[C@@H](C)[C@H](OC(C)=O)[C@@H]1C [RIFAMPIN]
MIC [6]: 0.007 µg/mL

O=C1CC(c2nc3ccccc3n2Cc2ccccc2)CN1C1CCCCC1 (configuration not stated)
IC50 [5]: 1000 nM
MIC [6]: > 64 µM

Cc1csc(C(C)(O)c2nnc(NC(=O)c3ccn(Cc4c(F)cccc4F)n3)s2)n1 (racemic)
IC50 [5]: 34000 nM
MIC [6]: > 100 µM

Cc1csc(C(C)(O)c2nnc(Nc3ccn(Cc4c(F)cccc4F)n3)s2)n1 (racemic)
IC50 [5]: 4 nM
MIC [6]: 0.5 µM

Oc1cc(Cl)ccc1Oc1ccc(Cl)cc1Cl [TRICLOSAN]
MIC [17]: 64 µM (≈ 18.5 µg/mL)

Cc1csc(C(C)(O)c2nnc(NCC3CN(Cc4c(F)cccc4F)C(=O)O3)s2)n1 (racemic)
IC50 [5]: 400 nM
MIC [6]: > 100 µM

CCCCCCc1ccc(Oc2ccccc2C)c(O)c1
IC50 [18]: 22 nM

Cc1csc(C(C)(O)c2nnc(Nc3nccc(Cc4c(F)cccc4F)n3)s2)n1 (racemic)
IC50 [5]: < 2 nM
MIC [6]: 12.5 µM

NNC(=O)c1ccncc1 [ISONIAZID]
MIC [6]: 0.03 µg/mL
MIC [17]: 0.05 µM (≈ 0.00686 µg/mL)

Cc1csc(C(C)(O)c2nnc(Nc3cccc(Cc4c(F)cccc4F)n3)s2)n1 (racemic)
IC50 [5]: < 2 nM
MIC [6]: 3.13 µM

CC/C(C)=C1\OC(=O)[C@H](C)[C@H](O)[C@H](Cc2cccnc2)NC(=O)[C@@H](NC(=O)c2ncccc2O)[C@@H](C)OC1=O [PYRIDOMYCIN]
MIC [17]: 0.57 µM (≈ 0.308 µg/mL)

Cc1csc(C(C)(O)c2nnc(Nc3cnn(Cc4c(F)cccc4F)c3)s2)n1 (racemic)
IC50 [5]: 234 nM
MIC [6]: 7.5 µM

COC(=O)c1cnc2ccc(C#N)cc2c1NCCCc1ccccc1
IC50 [5]: 20 nM
MIC [6]: > 64 µM

COc1c(N2C[C@@H]3CCCN[C@@H]3C2)c(F)cc2c(=O)c(C(=O)O)cn(C3CC3)c12 [MOXIFLOXACIN]
MIC [6]: 0.12 µg/mL
